Values after ≈ are worked out from the molar mass of the structure shown.
Columns and labels:
Type in all cases: functional
[1] = tested on: Staphylococcus aureus; assay: Antibacterial activity against hospital-acquired methicillin-resistant Staphylococcus aureus isolate 1838 after 24 hrs by modified broth macrodilution method; settings: isolate 1838, 24 h
In short: (§1)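 MIC read after 24 h incubation by modified broth macrodilution, validated per CLSI recommendations, against recent clinical MRSA isolates (hospital- and community-acquired, hVISA, VISA, VRSA). Daptomycin tests ran in Mueller-Hinton broth with added calcium.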

[2] = tested on: Staphylococcus aureus; assay: Antibacterial activity against vancomycin-intermediate Staphylococcus aureus isolate 1003 after 24 hrs by modified broth macrodilution method; settings: isolate 1003, 24 h; in short: as §1
[3] = tested on: Staphylococcus aureus; assay: Antibacterial activity against vancomycin-intermediate Staphylococcus aureus isolate 1287 after 24 hrs by modified broth macrodilution method; settings: isolate 1287, 24 h; in short: as §1
[4] = tested on: Staphylococcus aureus; assay: Antibacterial activity against community-acquired methicillin-resistant panton-valentine leukocidin-positive Staphylococcus aureus isolate 1472 after 24 hrs by modified broth macrodilution method; settings: isolate 1472, 24 h; in short: as §1
[5] = tested on: Staphylococcus aureus; assay: Antibacterial activity against vancomycin-intermediate Staphylococcus aureus isolate 1012 after 24 hrs by modified broth macrodilution method; settings: isolate 1012, 24 h; in short: as §1
[6] = tested on: Staphylococcus aureus; assay: Antibacterial activity against vancomycin-intermediate Staphylococcus aureus isolate 1004 after 24 hrs by modified broth macrodilution method; settings: isolate 1004, 24 h; in short: as §1
[7] = tested on: Staphylococcus aureus; assay: Antibacterial activity against hospital-acquired methicillin-resistant Staphylococcus aureus isolate 1808 after 24 hrs by modified broth macrodilution method; settings: isolate 1808, 24 h; in short: as §1
[8] = tested on: Staphylococcus aureus; assay: Antibacterial activity against vancomycin-intermediate Staphylococcus aureus isolate 1006 after 24 hrs by modified broth macrodilution method; settings: isolate 1006, 24 h; in short: as §1
[9] = tested on: Staphylococcus aureus; assay: Antibacterial activity against vancomycin-susceptible Staphylococcus aureus after 24 hrs by modified broth macrodilution method
In short: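 MICs determined in recent clinical MRSA isolates by a modified broth macrodilution method per CLSI recommendations, with 24 h incubation. Daptomycin tests used Mueller-Hinton broth supplemented with calcium. Value is the lowest inhibitory drug concentration.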

[10] = tested on: Staphylococcus aureus; assay: Antibacterial activity against community-acquired methicillin-resistant panton-valentine leukocidin-positive Staphylococcus aureus isolate 1468 after 24 hrs by modified broth macrodilution method; settings: isolate 1468, 24 h; in short: as §1
[11] = tested on: Staphylococcus aureus; assay: Antibacterial activity against vancomycin-resistant Staphylococcus aureus after 24 hrs by modified broth macrodilution method; in short: as §1
[12] = tested on: Staphylococcus aureus; assay: Antibacterial activity against vancomycin-hetero-intermediate Staphylococcus aureus isolate 873 after 24 hrs by modified broth macrodilution method; settings: isolate 873, 24 h; in short: as §1
[13] = tested on: Staphylococcus aureus; assay: Antibacterial activity against community-acquired methicillin-resistant panton-valentine leukocidin-positive Staphylococcus aureus isolate 1469 after 24 hrs by modified broth macrodilution method; settings: isolate 1469, 24 h; in short: as §1
[14] = tested on: Staphylococcus aureus; assay: Antibacterial activity against vancomycin-intermediate Staphylococcus aureus isolate 1984 after 24 hrs by modified broth macrodilution method; settings: isolate 1984, 24 h; in short: as §1
[15] = tested on: Staphylococcus aureus; assay: Antibacterial activity against community-acquired methicillin-resistant panton-valentine leukocidin-positive Staphylococcus aureus isolate 593 after 24 hrs by modified broth macrodilution method; settings: isolate 593, 24 h; in short: as §1
[16] = tested on: Staphylococcus aureus; assay: Antibacterial activity against community-acquired methicillin-resistant panton-valentine leukocidin-positive Staphylococcus aureus isolate 693 after 24 hrs by modified broth macrodilution method; settings: isolate 693, 24 h; in short: as §1
[17] = tested on: Staphylococcus aureus; assay: Antibacterial activity against vancomycin-resistant Staphylococcus aureus isolate 509 after 24 hrs by modified broth macrodilution method; settings: isolate 509, 24 h; in short: as §1
[18] = tested on: Staphylococcus aureus; assay: Antibacterial activity against vancomycin-resistant Staphylococcus aureus isolate 1264 after 24 hrs by modified broth macrodilution method; settings: isolate 1264, 24 h; in short: as §1
[19] = tested on: Staphylococcus aureus; assay: Antibacterial activity against community-acquired methicillin-resistant panton-valentine leukocidin-negative Staphylococcus aureus isolate 1470 after 24 hrs by modified broth macrodilution method; settings: isolate 1470, 24 h; in short: as §1
[20] = tested on: Staphylococcus aureus; assay: Antibacterial activity against vancomycin-hetero-intermediate Staphylococcus aureus after 24 hrs by modified broth macrodilution method; in short: as §1
[21] = tested on: Staphylococcus aureus; assay: Antibacterial activity against methicillin-resistant Staphylococcus aureus isolate 2003 after 24 hrs by modified broth macrodilution method; settings: isolate 2003, 24 h; in short: as §1
[22] = tested on: Staphylococcus aureus; assay: Antibacterial activity against community-acquired methicillin-resistant panton-valentine leukocidin-positive Staphylococcus aureus isolate 813 after 24 hrs by modified broth macrodilution method; settings: isolate 813, 24 h; in short: as §1
[23] = tested on: Staphylococcus aureus; assay: Antibacterial activity against vancomycin-intermediate Staphylococcus aureus isolate 1010 after 24 hrs by modified broth macrodilution method; settings: isolate 1010, 24 h; in short: as §1
[24] = tested on: Staphylococcus aureus; assay: Antibacterial activity against vancomycin-resistant Staphylococcus aureus isolate 1263 after 24 hrs by modified broth macrodilution method; settings: isolate 1263, 24 h; in short: as §1
[25] = tested on: Staphylococcus aureus; assay: Antibacterial activity against vancomycin-intermediate Staphylococcus aureus isolate 1009 after 24 hrs by modified broth macrodilution method; settings: isolate 1009, 24 h; in short: as §1
[26] = tested on: Staphylococcus aureus; assay: Antibacterial activity against hospital-acquired methicillin-resistant Staphylococcus aureus isolate 1743 after 24 hrs by modified broth macrodilution method; settings: isolate 1743, 24 h; in short: as §1
[27] = tested on: Staphylococcus aureus; assay: Antibacterial activity against vancomycin-intermediate Staphylococcus aureus isolate 1007 after 24 hrs by modified broth macrodilution method; settings: isolate 1007, 24 h; in short: as §1
[28] = tested on: Staphylococcus aureus; assay: Antibacterial activity against hospital-acquired methicillin-resistant Staphylococcus aureus isolate 1751 after 24 hrs by modified broth macrodilution method; settings: isolate 1751, 24 h; in short: as §1
[29] = tested on: Staphylococcus aureus; assay: Antibacterial activity against vancomycin-intermediate Staphylococcus aureus isolate 770 after 24 hrs by modified broth macrodilution method; settings: isolate 770, 24 h; in short: as §1
[30] = tested on: Staphylococcus aureus; assay: Antibacterial activity against vancomycin-intermediate Staphylococcus aureus isolate 1015 after 24 hrs by modified broth macrodilution method; settings: isolate 1015, 24 h; in short: as §1
[31] = tested on: Staphylococcus aureus; assay: Antibacterial activity against hospital-acquired methicillin-resistant Staphylococcus aureus isolate 1867 after 24 hrs by modified broth macrodilution method; settings: isolate 1867, 24 h; in short: as §1
[32] = tested on: Staphylococcus aureus; assay: Antibacterial activity against vancomycin-resistant Staphylococcus aureus isolate 557 after 24 hrs by modified broth macrodilution method; settings: isolate 557, 24 h; in short: as §1
[33] = tested on: Staphylococcus aureus; assay: Antibacterial activity against vancomycin-intermediate Staphylococcus aureus isolate 1017 after 24 hrs by modified broth macrodilution method; settings: isolate 1017, 24 h; in short: as §1
[34] = tested on: Staphylococcus aureus; assay: Antibacterial activity against hospital-acquired methicillin-resistant Staphylococcus aureus isolate 1766 after 24 hrs by modified broth macrodilution method; settings: isolate 1766, 24 h; in short: as §1
[35] = tested on: Staphylococcus aureus; assay: Antibacterial activity against vancomycin-hetero-intermediate Staphylococcus aureus isolate 618 after 24 hrs by modified broth macrodilution method; settings: isolate 618, 24 h; in short: as §1
[36] = tested on: Staphylococcus aureus; assay: Antibacterial activity against vancomycin-intermediate Staphylococcus aureus isolate 1008 after 24 hrs by modified broth macrodilution method; settings: isolate 1008, 24 h; in short: as §1
[37] = tested on: Staphylococcus aureus; assay: Antibacterial activity against hospital-acquired methicillin-resistant Staphylococcus aureus isolate 1806 after 24 hrs by modified broth macrodilution method; settings: isolate 1806, 24 h; in short: as §1
[38] = tested on: Staphylococcus aureus; assay: Antibacterial activity against vancomycin-intermediate Staphylococcus aureus isolate 511 after 24 hrs by modified broth macrodilution method; settings: isolate 511, 24 h; in short: as §1
[39] = tested on: Staphylococcus aureus; assay: Antibacterial activity against vancomycin-resistant Staphylococcus aureus isolate 510 after 24 hrs by modified broth macrodilution method; settings: isolate 510, 24 h; in short: as §1
[40] = tested on: Staphylococcus aureus; assay: Antibacterial activity against community-acquired methicillin-resistant panton-valentine leukocidin-positive Staphylococcus aureus isolate 1471 after 24 hrs by modified broth macrodilution method; settings: isolate 1471, 24 h; in short: as §1
[41] = tested on: Staphylococcus aureus; assay: Antibacterial activity against vancomycin-intermediate Staphylococcus aureus isolate 1016 after 24 hrs by modified broth macrodilution method; settings: isolate 1016, 24 h; in short: as §1
[42] = tested on: Staphylococcus aureus; assay: Antibacterial activity against vancomycin-intermediate Staphylococcus aureus isolate 1013 after 24 hrs by modified broth macrodilution method; settings: isolate 1013, 24 h; in short: as §1
[43] = tested on: Staphylococcus aureus; assay: Antibacterial activity against vancomycin-intermediate Staphylococcus aureus after 24 hrs by modified broth macrodilution method; in short: as §1
[44] = tested on: Staphylococcus aureus; assay: Antibacterial activity against community-acquired methicillin-resistant panton-valentine leukocidin-positive Staphylococcus aureus isolate 950 after 24 hrs by modified broth macrodilution method; settings: isolate 950, 24 h; in short: as §1
[45] = tested on: Staphylococcus aureus; assay: Antibacterial activity against vancomycin-intermediate Staphylococcus aureus isolate 1005 after 24 hrs by modified broth macrodilution method; settings: isolate 1005, 24 h; in short: as §1
[46] = tested on: Staphylococcus aureus; assay: Antibacterial activity against hospital-acquired methicillin-resistant Staphylococcus aureus isolate 1851 after 24 hrs by modified broth macrodilution method; settings: isolate 1851, 24 h; in short: as §1
[47] = tested on: Staphylococcus aureus; assay: Antibacterial activity against hospital-acquired methicillin-resistant Staphylococcus aureus isolate 1776 after 24 hrs by modified broth macrodilution method; settings: isolate 1776, 24 h; in short: as §1
[48] = tested on: Staphylococcus aureus; assay: Antibacterial activity against vancomycin-intermediate Staphylococcus aureus isolate 1014 after 24 hrs by modified broth macrodilution method; settings: isolate 1014, 24 h; in short: as §1
[49] = tested on: Staphylococcus aureus; assay: Antibacterial activity against community-acquired methicillin-resistant panton-valentine leukocidin-positive Staphylococcus aureus isolate 815 after 24 hrs by modified broth macrodilution method; settings: isolate 815, 24 h; in short: as §1
[50] = tested on: Staphylococcus aureus; assay: Antibacterial activity against vancomycin-intermediate Staphylococcus aureus isolate 555 after 24 hrs by modified broth macrodilution method; settings: isolate 555, 24 h; in short: as §1
[51] = tested on: Staphylococcus aureus; assay: Antibacterial activity against vancomycin-intermediate Staphylococcus aureus isolate 1011 after 24 hrs by modified broth macrodilution method; settings: isolate 1011, 24 h; in short: as §1

CCCCCCCCCC(=O)N[C@@H](Cc1c[nH]c2ccccc12)C(=O)N[C@H](CC(N)=O)C(=O)N[C@@H](CC(=O)O)C(=O)N[C@@H]1C(=O)NCC(=O)N[C@@H](CCCN)C(=O)N[C@@H](CC(=O)O)C(=O)N[C@H](C)C(=O)N[C@@H](CC(=O)O)C(=O)NCC(=O)N[C@H](CO)C(=O)N[C@@H]([C@H](C)CC(=O)O)C(=O)N[C@@H](CC(=O)c2ccccc2N)C(=O)O[C@@H]1C
MIC [1]: 0.5 mg/L (≈ 0.309 µM)
MIC [2]: 2 mg/L (≈ 1.23 µM)
MIC [3]: 2 mg/L (≈ 1.23 µM)
MIC [4]: 0.5 mg/L (≈ 0.309 µM)
MIC [5]: 1 mg/L (≈ 0.617 µM)
MIC [6]: 0.5 mg/L (≈ 0.309 µM)
MIC [7]: 0.5 mg/L (≈ 0.309 µM)
MIC [8]: 2 mg/L (≈ 1.23 µM)
MIC [9]: 0.25 mg/L (≈ 0.154 µM)
MIC [10]: 1 mg/L (≈ 0.617 µM)
MIC [11]: 0.25 mg/L (≈ 0.154 µM)
MIC [12]: 0.5 mg/L (≈ 0.309 µM)
MIC [13]: 0.5 mg/L (≈ 0.309 µM)
MIC [14]: 2 mg/L (≈ 1.23 µM)
MIC [15]: 0.5 mg/L (≈ 0.309 µM)
MIC [16]: 0.5 mg/L (≈ 0.309 µM)
MIC [17]: 0.5 mg/L (≈ 0.309 µM)
MIC [18]: 0.25 mg/L (≈ 0.154 µM)
MIC [19]: 0.5 mg/L (≈ 0.309 µM)
MIC [20]: 0.5 mg/L (≈ 0.309 µM)
MIC [21]: 0.5 mg/L (≈ 0.309 µM)
MIC [22]: 0.5 mg/L (≈ 0.309 µM)
MIC [23]: 1 mg/L (≈ 0.617 µM)
MIC [24]: 0.5 mg/L (≈ 0.309 µM)
MIC [25]: 2 mg/L (≈ 1.23 µM)
MIC [26]: 0.25 mg/L (≈ 0.154 µM)
MIC [27]: 2 mg/L (≈ 1.23 µM)
MIC [28]: 0.5 mg/L (≈ 0.309 µM)
MIC [29]: 0.5 mg/L (≈ 0.309 µM)
MIC [30]: 1 mg/L (≈ 0.617 µM)
MIC [31]: 0.5 mg/L (≈ 0.309 µM)
MIC [32]: 0.25 mg/L (≈ 0.154 µM)
MIC [33]: 1 mg/L (≈ 0.617 µM)
MIC [34]: 1 mg/L (≈ 0.617 µM)
MIC [35]: 1 mg/L (≈ 0.617 µM)
MIC [36]: 2 mg/L (≈ 1.23 µM)
MIC [37]: 0.5 mg/L (≈ 0.309 µM)
MIC [38]: 1 mg/L (≈ 0.617 µM)
MIC [39]: 0.5 mg/L (≈ 0.309 µM)
MIC [40]: 0.5 mg/L (≈ 0.309 µM)
MIC [41]: 2 mg/L (≈ 1.23 µM)
MIC [42]: 2 mg/L (≈ 1.23 µM)
MIC [43]: 0.5 mg/L (≈ 0.309 µM)
MIC [44]: 0.25 mg/L (≈ 0.154 µM)
MIC [45]: 1 mg/L (≈ 0.617 µM)
MIC [46]: 0.5 mg/L (≈ 0.309 µM)
MIC [47]: 0.5 mg/L (≈ 0.309 µM)
MIC [48]: 2 mg/L (≈ 1.23 µM)
MIC [49]: 0.5 mg/L (≈ 0.309 µM)
MIC [50]: 4 mg/L (≈ 2.47 µM)
MIC [51]: 1 mg/L (≈ 0.617 µM)
